Source: ChEMBL document CHEMBL1649517, “Effect of MexXY overexpression on ceftobiprole susceptibility in Pseudomonas aeruginosa” (2009)
≈ marks a conversion by molar mass, not a printed value.

Columns and labels:
Pseudomonas aeruginosa [1] = test: Antimicrobial activity against Pseudomonas aeruginosa isolate OC14552 by broth microdilution method; assay type: functional
Procedure, shortened: (§1)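 Clinical P. aeruginosa isolates, baseline and posttreatment, collected in ceftobiprole phase III clinical trials. MICs were measured by CLSI broth microdilution.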

Pseudomonas aeruginosa [2] = test: Antimicrobial activity against Pseudomonas aeruginosa isolate OC17355 harboring plasmid MexZ expressing mexXY gene by broth microdilution method; assay type: functional
Procedure, shortened: (§2)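 CLSI broth microdilution MIC on P. aeruginosa transformants. Plasmids (control vector pJAK16, pMexXY or cloned mexZ repressor; 200 ng) were electroporated into fresh electrocompetent cells, and transformants were selected on Mueller-Hinton plates with chloramphenicol 200 or 400 μg/ml. Cultures were kept in chloramphenicol 200 μg/ml to maintain the plasmid, with 1 mM IPTG to induce the cloned gene.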

Pseudomonas aeruginosa [3] = test: Antimicrobial activity against Pseudomonas aeruginosa isolate OC14812 harboring plasmid MexZ expressing mexXY gene by broth microdilution method; assay type: functional; procedure, shortened: as §2
Pseudomonas aeruginosa [4] = test: Antimicrobial activity against Pseudomonas aeruginosa isolate OC16830 by broth microdilution method; assay type: functional; procedure, shortened: as §1
Pseudomonas aeruginosa [5] = test: Antimicrobial activity against Pseudomonas aeruginosa isolate OC16827 harboring plasmid JAK16 expressing mexXY gene by broth microdilution method; assay type: functional; procedure, shortened: as §2
Pseudomonas aeruginosa [6] = test: Antimicrobial activity against Pseudomonas aeruginosa isolate OC17355 harboring plasmid JAK16 expressing mexXY gene by broth microdilution method; assay type: functional; procedure, shortened: as §2
Pseudomonas aeruginosa [7] = test: Antimicrobial activity against Pseudomonas aeruginosa isolate OC14805 by broth microdilution method; assay type: functional; procedure, shortened: as §1
Pseudomonas aeruginosa [8] = test: Antimicrobial activity against Pseudomonas aeruginosa isolate OC14812 by broth microdilution method; assay type: functional; procedure, shortened: as §1
Pseudomonas aeruginosa [9] = test: Antimicrobial activity against Pseudomonas aeruginosa PAO1 harboring plasmid MexZ expressing mexXY gene by broth microdilution method; assay type: functional; procedure, shortened: as §2
Pseudomonas aeruginosa [10] = test: Antimicrobial activity against Pseudomonas aeruginosa isolate OC17349 by broth microdilution method; assay type: functional; procedure, shortened: as §1
Pseudomonas aeruginosa [11] = test: Antimicrobial activity against Pseudomonas aeruginosa isolate OC16830 harboring plasmid JAK16 expressing mexXY gene by broth microdilution method; assay type: functional; procedure, shortened: as §2
Pseudomonas aeruginosa [12] = test: Antimicrobial activity against Pseudomonas aeruginosa isolate OC16827 by broth microdilution method; assay type: functional; procedure, shortened: as §1
Pseudomonas aeruginosa [13] = test: Antimicrobial activity against Pseudomonas aeruginosa isolate OC14551 by broth microdilution method; assay type: functional; procedure, shortened: as §1
Pseudomonas aeruginosa [14] = test: Antimicrobial activity against Pseudomonas aeruginosa isolate OC14551 harboring plasmid JAK16 expressing mexXY gene by broth microdilution method; assay type: functional; procedure, shortened: as §2
Pseudomonas aeruginosa [15] = test: Antimicrobial activity against Pseudomonas aeruginosa isolate OC17355 by broth microdilution method; assay type: functional; procedure, shortened: as §1
Pseudomonas aeruginosa [16] = test: Antimicrobial activity against Pseudomonas aeruginosa PAO1 harboring plasmid JAK16 expressing mexXY gene by broth microdilution method; assay type: functional; procedure, shortened: as §2
Pseudomonas aeruginosa [17] = test: Antimicrobial activity against Pseudomonas aeruginosa isolate OC14551 harboring plasmid MexZ expressing mexXY gene by broth microdilution method; assay type: functional; procedure, shortened: as §2
Pseudomonas aeruginosa [18] = test: Antimicrobial activity against Pseudomonas aeruginosa isolate OC14812 harboring plasmid JAK16 expressing mexXY gene by broth microdilution method; assay type: functional; procedure, shortened: as §2
Pseudomonas aeruginosa [19] = test: Antimicrobial activity against Pseudomonas aeruginosa isolate OC16830 harboring plasmid MexZ expressing mexXY gene by broth microdilution method
Pseudomonas aeruginosa [20] = test: Antimicrobial activity against Pseudomonas aeruginosa isolate OC16827 harboring plasmid MexZ expressing mexXY gene by broth microdilution method
Pseudomonas aeruginosa [21] = test: Antimicrobial activity against Pseudomonas aeruginosa PAO1 harboring plasmid MexXY expressing mexXY gene by broth microdilution method; assay type: functional; procedure, shortened: as §2
Pseudomonas aeruginosa [22] = test: Antimicrobial activity against Pseudomonas aeruginosa isolate OC16827 harboring plasmid MexXY expressing mexXY gene by broth microdilution method; assay type: functional; procedure, shortened: as §2
Pseudomonas aeruginosa [23] = test: Antimicrobial activity against Pseudomonas aeruginosa isolate OC14805 on day 4 by broth microdilution method; assay type: functional; conditions: isolate OC14805, 96 h; procedure, shortened: as §1
Pseudomonas aeruginosa [24] = test: Antimicrobial activity against Pseudomonas aeruginosa isolate OC17349 after end of treatment by broth microdilution method; assay type: functional; procedure, shortened: as §1
Pseudomonas aeruginosa [25] = test: Antimicrobial activity against Pseudomonas aeruginosa isolate OC14552 on day 4 by broth microdilution method; assay type: functional; conditions: isolate OC14552, 96 h; procedure, shortened: as §1
Pseudomonas aeruginosa [26] = test: Antimicrobial activity against Pseudomonas aeruginosa isolate OC14551 on day 8 by broth microdilution method; conditions: isolate OC14551, 192 h
Pseudomonas aeruginosa [27] = test: Antimicrobial activity against Pseudomonas aeruginosa isolate OC16827 on day 14 by broth microdilution method; assay type: functional; conditions: isolate OC16827, 336 h; procedure, shortened: as §1
Pseudomonas aeruginosa [28] = test: Antimicrobial activity against Pseudomonas aeruginosa isolate OC14805 after > 14 days by broth microdilution method; assay type: functional; conditions: isolate OC14805, 336 h; procedure, shortened: as §1
Pseudomonas aeruginosa [29] = test: Antimicrobial activity against Pseudomonas aeruginosa isolate OC17349 on day 4 by broth microdilution method; assay type: functional; conditions: isolate OC17349, 96 h; procedure, shortened: as §1
Pseudomonas aeruginosa [30] = test: Antimicrobial activity against Pseudomonas aeruginosa isolate OC16827 after end of treatment by broth microdilution method; assay type: functional; procedure, shortened: as §1
Pseudomonas aeruginosa [31] = test: Antimicrobial activity against Pseudomonas aeruginosa isolate OC14805 after 7 to 14 days by broth microdilution method; assay type: functional; procedure, shortened: as §1
Pseudomonas aeruginosa [32] = test: Antimicrobial activity against Pseudomonas aeruginosa isolate OC17349 after 7 to 14 days by broth microdilution method; assay type: functional; procedure, shortened: as §1

Compound	MIC (Pseudomonas aeruginosa [1]) [µg/mL]	MIC (Pseudomonas aeruginosa [2]) [µg/mL]	MIC (Pseudomonas aeruginosa [3]) [µg/mL]	MIC (Pseudomonas aeruginosa [4]) [µg/mL]	MIC (Pseudomonas aeruginosa [5]) [µg/mL]	MIC (Pseudomonas aeruginosa [6]) [µg/mL]	MIC (Pseudomonas aeruginosa [7]) [µg/mL]	MIC (Pseudomonas aeruginosa [8]) [µg/mL]	MIC (Pseudomonas aeruginosa [9]) [µg/mL]	MIC (Pseudomonas aeruginosa [10]) [µg/mL]	MIC (Pseudomonas aeruginosa [11]) [µg/mL]	MIC (Pseudomonas aeruginosa [12]) [µg/mL]	MIC (Pseudomonas aeruginosa [13]) [µg/mL]	MIC (Pseudomonas aeruginosa [14]) [µg/mL]	MIC (Pseudomonas aeruginosa [15]) [µg/mL]	MIC (Pseudomonas aeruginosa [16]) [µg/mL]	MIC (Pseudomonas aeruginosa [17]) [µg/mL]	MIC (Pseudomonas aeruginosa [18]) [µg/mL]	MIC (Pseudomonas aeruginosa [19]) [µg/mL]	MIC (Pseudomonas aeruginosa [20]) [µg/mL]	other results
GENTAMICIN	4	0.25	2	8	4	16	2	8	0.25	4	8	4	4	8	4	4	4	8			
O=C(O)c1cn(C2CC2)c2cc(N3CCNCC3)c(F)cc2c1=O [CIPROFLOXACIN]	0.12 (≈ 0.362 µM)	1 (≈ 3.02 µM)				4 (≈ 12.1 µM)		1 (≈ 3.02 µM)	0.12 (≈ 0.362 µM)	4 (≈ 12.1 µM)					4 (≈ 12.1 µM)			1 (≈ 3.02 µM)	0.12 (≈ 0.362 µM)	0.12 (≈ 0.362 µM)	MIC (Pseudomonas aeruginosa [21]): 1 µg/mL (≈ 3.02 µM)
CO/N=C(\C(=O)N[C@@H]1C(=O)N2C(C(=O)[O-])=C(C[N+]3(C)CCCC3)CS[C@H]12)c1csc(N)n1	4 (≈ 8.32 µM)	2 (≈ 4.16 µM)	2 (≈ 4.16 µM)	8 (≈ 16.6 µM)	2 (≈ 4.16 µM)	8 (≈ 16.6 µM)	2 (≈ 4.16 µM)	8 (≈ 16.6 µM)	1 (≈ 2.08 µM)	4 (≈ 8.32 µM)	8 (≈ 16.6 µM)	2 (≈ 4.16 µM)	8 (≈ 16.6 µM)	16 (≈ 33.3 µM)	8 (≈ 16.6 µM)	2 (≈ 4.16 µM)	4 (≈ 8.32 µM)	8 (≈ 16.6 µM)	4 (≈ 8.32 µM)	2 (≈ 4.16 µM)	MIC (Pseudomonas aeruginosa [22]): 8 µg/mL (≈ 16.6 µM); MIC (Pseudomonas aeruginosa [21]): 8 µg/mL (≈ 16.6 µM)
Nc1nc(/C(=N/O)C(=O)N[C@@H]2C(=O)N3C(C(=O)O)=C(/C=C4\CCN([C@@H]5CCNC5)C4=O)CS[C@H]23)ns1 [CEFTOBIPROLE]	4 (≈ 7.48 µM)	2 (≈ 3.74 µM)	2 (≈ 3.74 µM)	16 (≈ 29.9 µM)	4 (≈ 7.48 µM)	8 (≈ 15 µM)	2 (≈ 3.74 µM)	16 (≈ 29.9 µM)	1 (≈ 1.87 µM)	4 (≈ 7.48 µM)	16 (≈ 29.9 µM)	4 (≈ 7.48 µM)	16 (≈ 29.9 µM)	16 (≈ 29.9 µM)	16 (≈ 29.9 µM)	4 (≈ 7.48 µM)	4 (≈ 7.48 µM)	16 (≈ 29.9 µM)	1 (≈ 1.87 µM)	1 (≈ 1.87 µM)	MIC (Pseudomonas aeruginosa [23]): 4 µg/mL (≈ 7.48 µM); MIC (Pseudomonas aeruginosa [24]): 16 µg/mL (≈ 29.9 µM); MIC (Pseudomonas aeruginosa [25]): 4 µg/mL (≈ 7.48 µM); MIC (Pseudomonas aeruginosa [22]): 16 µg/mL (≈ 29.9 µM); MIC (Pseudomonas aeruginosa [26]): 16 µg/mL (≈ 29.9 µM); MIC (Pseudomonas aeruginosa [27]): 16 µg/mL (≈ 29.9 µM); MIC (Pseudomonas aeruginosa [28]): 16 µg/mL (≈ 29.9 µM); MIC (Pseudomonas aeruginosa [29]): 16 µg/mL (≈ 29.9 µM); MIC (Pseudomonas aeruginosa [30]): 16 µg/mL (≈ 29.9 µM); MIC (Pseudomonas aeruginosa [21]): 32 µg/mL (≈ 59.9 µM); MIC (Pseudomonas aeruginosa [31]): 16 µg/mL (≈ 29.9 µM); MIC (Pseudomonas aeruginosa [32]): 16 µg/mL (≈ 29.9 µM)
CC(C)(O/N=C(\C(=O)N[C@@H]1C(=O)N2C(C(=O)[O-])=C(C[n+]3ccccc3)CS[C@H]12)c1csc(N)n1)C(=O)O [CEFTAZIDIME]	4 (≈ 7.32 µM)	4 (≈ 7.32 µM)	4 (≈ 7.32 µM)	2 (≈ 3.66 µM)	2 (≈ 3.66 µM)	4 (≈ 7.32 µM)	2 (≈ 3.66 µM)	4 (≈ 7.32 µM)	1 (≈ 1.83 µM)	4 (≈ 7.32 µM)	2 (≈ 3.66 µM)	2 (≈ 3.66 µM)	4 (≈ 7.32 µM)	4 (≈ 7.32 µM)	4 (≈ 7.32 µM)	2 (≈ 3.66 µM)	4 (≈ 7.32 µM)	4 (≈ 7.32 µM)	2 (≈ 3.66 µM)	2 (≈ 3.66 µM)	MIC (Pseudomonas aeruginosa [22]): 2 µg/mL (≈ 3.66 µM); MIC (Pseudomonas aeruginosa [21]): 1 µg/mL (≈ 1.83 µM)
